In the library only some 2% were active in any assay of this set; here they are far more common.
Ecoli rRNA inh: selective bacterial rRNA inhibition in E. coli | actives 1.6% (n = 350,000) | E. coli WT GFP vs humanized-ribosome RFP mutants, fluorescence, 24 h; active compounds read low; DMSO median 0, no signal -100 | GFP signal change (wild-type ribosome), % (concentration not given with the values);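 active = significant combined selectivity score with lowered wild-type GFP, culture density cut under 30%, mutant RFP and density less affected; inactive = any of these conditions unmet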
RAD52 anneal inh: blocks human RAD52 DNA annealing | P43351 | recombinant RAD52 DNA annealing, FRET fluorescence | inhibition, % at 18.7 µM | actives 0.46% (n = 360,000) | AID 651710;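 active = every replicate showing at least 50% inhibition; inconclusive = mean inhibition at least 50% but not in every replicate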
RAD54 inh: RAD54 (human) branch migration inhibition; actives 0.14% (n = 360,000); RAD54 Holliday junction branch migration, FAM/BHQ fluorescence; AID 602329; Q92698; inhibition, % at 10.4 µM;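 active = mean normalized replicate activity at least 40 and at least half of replicates scoring 40 or more; inconclusive = only one of the two criteria met; inactive = mean below 40 and under half of replicates reaching 40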;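 also: inhibitors cause a drop in the FAM fluorescence signal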
E-sel inducer: E-selectin induction on HUVECs; P16581; HUVEC E-selectin immunofluorescence imaging; normalized: neutral wells 0, TNF-alpha wells 100; activation, % at 7.58 µM; actives 0.37% (n = 260,000); AID 686992;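 active = mean E-selectin-positive cell signal at least 10% of the positive control, reached in at least 60% of replicates, without over 20% cell loss; inconclusive = no rule given, readout overlaps actives, possibly toxicity-flagged; inactive = the rest, including those meeting only one limit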
Target sequence (P16581 whole entry, looked up): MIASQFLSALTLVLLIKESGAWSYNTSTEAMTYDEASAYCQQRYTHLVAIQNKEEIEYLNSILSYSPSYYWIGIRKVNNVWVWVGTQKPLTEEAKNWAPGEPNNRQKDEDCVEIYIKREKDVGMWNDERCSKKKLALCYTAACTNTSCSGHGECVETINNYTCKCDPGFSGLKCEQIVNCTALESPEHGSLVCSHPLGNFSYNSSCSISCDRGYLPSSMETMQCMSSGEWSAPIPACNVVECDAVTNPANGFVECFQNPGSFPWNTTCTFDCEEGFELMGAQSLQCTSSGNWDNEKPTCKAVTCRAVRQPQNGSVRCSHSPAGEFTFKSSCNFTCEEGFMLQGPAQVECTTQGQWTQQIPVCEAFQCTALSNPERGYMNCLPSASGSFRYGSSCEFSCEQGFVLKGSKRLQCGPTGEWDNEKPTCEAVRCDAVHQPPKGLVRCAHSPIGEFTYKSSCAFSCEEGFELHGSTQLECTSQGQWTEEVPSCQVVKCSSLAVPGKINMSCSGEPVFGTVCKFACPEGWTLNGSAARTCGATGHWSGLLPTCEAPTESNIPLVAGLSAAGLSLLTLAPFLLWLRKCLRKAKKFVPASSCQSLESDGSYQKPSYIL
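Test system – human umbilical vein endothelial cells (HUVEC), E-selectin induction · Input – 3,000 HUVEC seeded per well · Buffer or medium – EGM-2, gelatin · Compound dosing – single-point compound dose · Detection – immunofluorescence imaging · Measure – percent E-selectin-positive cells · Controls – TNF-alpha high, DMSO low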
XiGFP reactiv: X-chromosome reactivation activator; XiGFP mouse fibroblasts, % GFP-positive cells imaging, 3 d; cells co-treated with 5-aza-dC sensitizer; scaled so ellipticine positive control = 100%; actives 0.055% (n = 360,000); activation, % at 7.58 µM;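 active = mean normalized replicate activation at least 10% and every replicate at or above 10%; inconclusive = only one of the two criteria met; inactive = mean below 10% and not all replicates reach 10%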
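System: 68-5-11 XiGFP fibroblast line | Buffer or medium: DMEM containing 5-aza-dC | Compound: Single point | Times: Compounds 3 days, fix/stain 15 min at room temperature | Benchmarks: Positive control ellipticine, 6 µM final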
PglD DTNB: blocks C. jejuni PglD acetyltransferase activity. purified PglD enzyme, DTNB colorimetric CoA detection. actives 0.098% (n = 360,000). AID 602405. inhibition, % at 12.5 µM; in the data active = inhibition above about 16%, passing the limit was not always enough; inconclusive = no clear call, values can overlap the other calls
DNA binding: binds DNA, flagging false Rad54 inhibitor hits. actives 8% (n = 460). AC50, µM (series often up to 35 µM). Acridine orange-DNA displacement, fluorescence polarization, 20 min. shares compounds with RAD54 inh;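 active = signal drop giving an AC50 within twice the top valid tested concentration of each sample, actives reach about 35 µM in these data; inactive = activity opposite to expected, plus the rest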;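 also: polarization loss reports compound binding to salmon sperm DNA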
RAD52 DNA ctr: counter-screen for RAD52 inhibitors: DNA binding compounds | actives 8% (n = 1,000) | AC50, µM | shares compounds with RAD52 anneal inh | AID 652128 | Salmon sperm DNA/acridine orange FP displacement;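 active = fitted half-maximal concentration for signal loss at or below twice the highest dose tested, in every separate run, actives reach about 64 µM in these data; inconclusive = runs disagree, or flat partial signal loss, or poor fit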
AID977621: growth inhibition of wild-type GFP E. coli, dose response, H69 mutant RFP, cherry-pick | shares compounds with Ecoli rRNA inh | E. coli wild-type GFP strain growth, fluorescence, 24 h | activity change, negative = inhibition at 50 µM | 1,900 tested, under 10 active | AID 977621;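 active = Wild-type ribosome reporter drop at least double the humanized mutant ribosome reporter drop, growth loss under a set limit; inconclusive = no clear call, values can overlap the other calls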;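 also: wild-type GFP and H69 mutant RFP strains grown together 50/50 in each well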
A number is an active result; i = inactive; ? = inconclusive; nt = no result given.

SMILES	Ecoli rRNA inh	RAD52 anneal inh	RAD54 inh	E-sel inducer	XiGFP reactiv	PglD DTNB	DNA binding	RAD52 DNA ctr	others
CN(C)CCCNc1ncnc2sc(-c3ccccc3)cc12	i	67.7	64.4	i	i	i	i	?
Cc1ccc(-c2nnn(CC(=O)N(Cc3ccco3)C(C(=O)NC3CCCC3)c3cccs3)n2)o1 (stereo unspecified)	nt	nt	i	nt	nt	i	nt	nt
Oc1cccc(Nc2c3ccccc3nc3ccccc23)c1	i	81.8	57.3	i	i	i	30µM	?
CN(C)CCNC(=O)c1cc2c(s1)-c1ccc(Cl)cc1SC2	i	81.2	56.7	i	i	i	i	?
C[C@H]1CN([C@@H](C)CO)C(=O)c2cc(NS(=O)(=O)c3cccs3)ccc2O[C@@H]1CN(C)Cc1ccncc1	i	i	i	i	i	i	nt	nt
Cc1ccc(-c2nc(NCCN(C)C)c3ccccc3n2)cc1	i	71.2	77.9	i	i	i	i	i
OCCNCc1ccc(OCc2ccc(Cl)cc2Cl)cc1	i	i	nt	nt	i	nt	nt	nt
COC(=O)[C@H]1[C@@H](O)[C@@]2(O)c3c(OC)cc(OC)cc3O[C@@]2(c2ccc(OC)cc2)[C@@H]1c1ccc(F)cc1	i	i	nt	i	i	nt	nt	nt
CC(C)C[C@H](N)c1cn([C@@H](Cc2cc3ccccc3[nH]2)C(=O)N2CCNCC2)nn1	nt	nt	i	i	i	i	nt	nt
O=C(Nc1cccc(C(=O)NC2CC2)c1)c1ccccc1	i	i	i	i	i	i	nt	nt
Cc1cccc(-c2nc(NCCCN(C)C)c3ccccc3n2)c1	i	83.6	82.2	nt	i	i	i	i
Fc1cccc(NCCc2c[nH]c3ccccc23)n1	i	i	i	i	i	i	nt	nt
COc1cc(Nc2c3ccccc3nc3ccccc23)cc(OC)c1OC	i	55.1	76.2	i	i	i	i	i
C[C@@H]1CN([C@H](C)CO)C(=O)c2cc(NC(=O)CCC(F)(F)F)ccc2O[C@@H](C)CCCCO[C@H]1CN(C)S(=O)(=O)c1ccc(Cl)cc1	i	i	i	i	i	i	nt	nt
COc1ccc(-c2cc(NC=O)c3ncc(-c4cccc(C(=O)NCCN(C)C)c4)n3c2)cc1	i	89.9	68.9	i	i	i	i	i
O=C(N[C@@H]1C=C[C@@H](CC(=O)N2CCOCC2)O[C@@H]1CO)c1ccccn1	i	i	i	i	i	i	nt	nt
O=C1c2cccc3cccc(c23)C(=O)N1CC1CCN(CC(O)COc2ccc3ccccc3c2)CC1 (stereo unspecified)	i	i	i	i	i	i	nt	nt
COc1ccc(C)c2sc(N(CCN(C)C)C(=O)c3ccc4ccccc4c3)nc12	i	73.2	51.6	i	i	i	i	i
C[C@@H]1CN([C@@H](C)CO)C(=O)c2cccc(NC(=O)Nc3ccc4c(c3)OCO4)c2O[C@@H]1CN(C)Cc1ccc(Oc2ccccc2)cc1	i	i	i	i	i	i	nt	i
CCCN1CCN(C(=S)Nc2ccc3nc(N4CCN(CC)CC4)cc(C)c3c2)CC1	i	88.9	61.8	i	i	i	i	i
CC(C)NC(=O)N1CC2(C1)[C@@H](c1ccccc1)[C@H](CO)N2C(=O)c1ccccn1	i	i	nt	i	i	nt	nt	nt
COc1ccc(S(=O)(=O)Nc2ccc3c(c2)C(=O)N([C@@H](C)CO)C[C@H](C)[C@@H](CN(C)S(=O)(=O)c2cccs2)OCCCC[C@@H](C)O3)cc1	i	i	i	nt	i	i	nt	nt
Cc1ccc(-c2nc(NCc3ccco3)c3ccccc3n2)cc1	i	i	nt	nt	i	nt	nt	nt
CCCNC(=O)[C@H]1[C@H](CO)[C@H]2Cn3c(ccc(/C=C/c4ccccc4)c3=O)[C@H]2N1CC	i	i	i	i	i	i	nt	nt
OCCNc1nc(Nc2ccccc2Oc2ccccc2)nc(N2CCCC2)n1	i	i	i	i	i	i	nt	nt
SMILES	Ecoli rRNA inh	RAD52 anneal inh	RAD54 inh	E-sel inducer	XiGFP reactiv	PglD DTNB	DNA binding	RAD52 DNA ctr	others
CN(C)CCNC(=O)c1c(NC(=O)c2ccccc2)sc2c1CCCC2	i	53.0	58.0	nt	i	i	i	i
O=C1c2cccc3cc([N+](=O)[O-])cc(c23)C(=O)N1/N=C/c1ccc(O)cc1O	i	i	nt	nt	i	nt	nt	nt
Nc1nnc(SCC(=O)Nc2ccc(Cl)c(C(=O)O)c2)s1	i	i	nt	nt	i	nt	nt	nt
O=C(COc1ccccc1)Nc1ccc2[nH]ncc2c1	i	i	i	nt	i	i	nt	nt
NC(=O)CN1CCN(CCN2C(=O)c3cccc4cccc(c34)C2=O)CC1	i	i	57.6	i	i	i	i	i
CO[C@H]1CN(C)C(=O)c2ccc(NC(=O)Nc3ccccc3)cc2OC[C@H](C)N(CC2CC2)C[C@H]1C	i	i	i	i	i	i	nt	nt
CN(C)CCNC(=O)c1cccc(-c2cnc3c(NC=O)cc(-c4cccc(F)c4)cn23)c1	i	91.1	?	i	i	i	i	i
c1ccc2c(NCCc3c[nH]c4ccccc34)c3ccccc3nc2c1	i	97.1	92.8	i	i	i	35.6µM	41.4µM
O=C1c2cccc3cc([N+](=O)[O-])cc(c23)C(=O)N1CCN1CCCC1	i	82.2	98.0	i	i	i	33.6µM	24.8µM
CCN1CCN(c2cc(C)c3cc(NC(=S)N4CCC5(CC4)OCCO5)ccc3n2)CC1	i	55.8	?	i	i	i	i	i
CN(C)CCCNc1c2c(nc3ccccc13)CCC2	i	78.2	66.9	i	i	i	i	i
O=C(Cc1ccccc1)N1C[C@H]2[C@@H](c3ccccc31)[C@@H](CO)N2C(=O)C1CCOCC1	i	i	i	i	i	i	nt	nt
CN(C)CCNc1cc(-c2ccncc2)nc2ccccc12	i	80.0	57.5	nt	i	i	i	i
COc1ccc(Nc2c3ccccc3nc3ccccc23)cc1	i	73.2	100.7	i	i	i	26.8µM	10.6µM
CN(C)CCNC(=O)c1cccc(-c2cnc3c(NC=O)cc(-c4ccc(F)cc4)cn23)c1	i	92.2	54.8	i	i	i	i	i
CCOC(=O)c1cnc2c(ccc3ccccc32)c1NCCCN(C)C	-26.2	96.4	123.5	i	i	i	i	?	AID977621=i
COc1ccc(CCNc2c3ccccc3nc3ccccc23)cc1OC	i	83.4	100.4	i	i	i	i	i
